{
  "source": "ChEMBL document CHEMBL2203122",
  "about": "(J Med Chem, 2012)",
  "key": {"Rattus norvegicus [1]": {"test_system": "Rattus norvegicus", "assay": "Retinotoxicity in male Wistar albino rat assessed as reduction in 10 Hz flicker ERG at 200 mg/kg, ip administered QD for 45 days by electroretinogram analysis relative to control", "format": "toxicity, organism-based", "parameters": "dose 200 mg/kg, route intraperitoneal", "conditions": "in vivo, 1080 h"}, "Rattus norvegicus [2]": {"test_system": "Rattus norvegicus", "assay": "Retinotoxicity in Wistar albino rat assessed as increase cone implicit time at 200 mg/kg, ip administered QD for 45 to 90 days relative to control", "format": "toxicity, organism-based", "parameters": "dose 200 mg/kg, route intraperitoneal", "conditions": "in vivo", "method_in_brief": "(§1)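 Wistar albino rats, 9 weeks old at the start and of both sexes, received one i.p. injection daily for 45 or 90 days. The dose was in 0.9% saline made fresh weekly, against a saline vehicle group. After a 5–7 day washout and at least 12 h of dark adaptation, pupils were dilated (tropicamide 1%, phenylephrine 10%). ERG was then recorded from both eyes under ketamine/xylazine.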"}, "Rattus norvegicus [3]": {"test_system": "Rattus norvegicus", "assay": "Retinotoxicity in Wistar albino rat assessed as increase rod implicit time at 200 mg/kg, ip administered QD for 45 to 90 days relative to control", "format": "toxicity, organism-based", "parameters": "dose 200 mg/kg, route intraperitoneal", "conditions": "in vivo", "method_in_brief": "as §1"}, "Rattus norvegicus [4]": {"test_system": "Rattus norvegicus", "assay": "Toxicity in Wistar albino rat assessed as mortality at 200 mg/kg, ip measured up to 3 weeks", "format": "organism-based", "parameters": "dose 200 mg/kg, route intraperitoneal", "conditions": "in vivo, 504 h", "method_in_brief": "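Mixed-sex Wistar albino rats, 15 per group, dosed ip once daily with drug in 0.9% saline. Monitored for mortality, moribundity, clinical signs, feed intake and body weight. Animals in distress over 24 h were euthanized. Some received food supplements or ip fluids during the first 3 weeks.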"}, "Rattus norvegicus [5]": {"test_system": "Rattus norvegicus", "assay": "Retinotoxicity in female Wistar albino rat assessed as reduction in 10 Hz flicker ERG at 200 mg/kg, ip administered QD for 45 days by electroretinogram analysis relative to control", "format": "toxicity, organism-based", "parameters": "dose 200 mg/kg, route intraperitoneal", "conditions": "in vivo, 1080 h"}, "Rattus norvegicus [6]": {"test_system": "Rattus norvegicus", "assay": "Retinotoxicity in male Wistar albino rat assessed as reduction in 10 Hz flicker ERG at 200 mg/kg, ip administered QD for 90 days by electroretinogram analysis relative to control", "format": "toxicity, organism-based", "parameters": "dose 200 mg/kg, route intraperitoneal", "conditions": "in vivo, 2160 h"}, "Rattus norvegicus [7]": {"test_system": "Rattus norvegicus", "assay": "Retinotoxicity in female Wistar albino rat assessed as reduction in 10 Hz flicker ERG at 200 mg/kg, ip administered QD for 90 days by electroretinogram analysis relative to control", "format": "toxicity, organism-based", "parameters": "dose 200 mg/kg, route intraperitoneal", "conditions": "in vivo, 2160 h"}, "Rattus norvegicus [8]": {"test_system": "Rattus norvegicus", "assay": "Inhibition of cocaine-induced conditioned place preference in rat assessed as time spent in the chamber at 300 mg/kg, ip administered 2.5 hrs prior to cocaine-challenge measured after 12 days for 15 mins (reference value: 7.1 +/- 0.6 mins)", "format": "functional", "conditions": "route intraperitoneal"}, "Rattus norvegicus [9]": {"test_system": "Rattus norvegicus", "assay": "Retinotoxicity in Wistar albino rat assessed as increase mesopic implicit time at 200 mg/kg, ip administered QD for 45 to 90 days relative to control", "format": "toxicity, organism-based", "parameters": "dose 200 mg/kg, route intraperitoneal", "conditions": "in vivo"}},
  "data": [
    {"smiles": "C=CC(N)CCC(=O)O", "note": "(centres undefined) [VIGABATRIN]", "values": [
      {"measurement": "Activity", "setting": "Rattus norvegicus [1]", "value": "Toxic"},
      {"measurement": "Activity", "setting": "Rattus norvegicus [2]", "value": "Toxic"},
      {"measurement": "Activity", "setting": "Rattus norvegicus [3]", "value": "Toxic"},
      {"measurement": "Activity", "setting": "Rattus norvegicus [4]", "value": "Toxic"},
      {"measurement": "Activity", "setting": "Rattus norvegicus [5]", "value": "Toxic"},
      {"measurement": "Activity", "setting": "Rattus norvegicus [6]", "value": "Toxic"},
      {"measurement": "Activity", "setting": "Rattus norvegicus [7]", "value": "Toxic"},
      {"measurement": "Time", "setting": "Rattus norvegicus [8]", "value": 7.9, "unit": "min"},
      {"measurement": "Activity", "setting": "Rattus norvegicus [9]", "value": "Toxic"}
    ]}
  ]
}
